What is called inhibition in vivo is the percentage by which the read-out fell short of the control. A lower inhibition in vivo goes with a response near the control. A word on the inhibition: it is how much of the control response was suppressed. A high value points to a strong effect. For orientation: Inhibition means the relative decrease from the control value, in per cent. A high value points to a response far below the control.

Structures are written as SMILES.

Test [1] concerns Rattus norvegicus. Put plainly: The compound was tested in vivo for the inhibition of cholesterol biosynthesis in chow-fed rats at 1.0 mg/kg. The format is functional. An outline of the steps: (§1)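 Acute in vivo cholesterol synthesis (AICS) in normal chow-fed rats. Compounds dosed in DMA/PEG solution, 1.0 mg/kg po unless stated otherwise. Synthesis measured as incorporation of [1-14C]acetate into plasma sterols.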

Test [2] has as its system Canis familiaris. Put plainly: Hypocholesterolemic activity in Cholestyramine-primed Beagle dogs at dose of 1.0 mg/kg two weeks after. The format is functional, Canis lupus familiaris. The method, boiled down: (§2)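 Beagle dogs pretreated with cholestyramine resin, then given resin plus inhibitor. Plasma cholesterol read after 2 and 4 weeks of drug treatment. Values are mean percent change from pretreatment values within the same group; significance versus untreated controls at p < 0.05.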

Test [3] relates to Canis familiaris. Put plainly: Hypocholesterolemic activity in Cholestyramine-primed Beagle dogs at dose of 0.1 mg/kg four weeks after. The test is classed as functional, Canis lupus familiaris. An outline of the steps:
as §2

In test [4] the test system is Canis familiaris. Kind of test: Hypocholesterolemic activity in Cholestyramine-primed Beagle dogs at dose of 0.3 mg/kg four weeks after. The test is classed as functional, Canis lupus familiaris. The method, boiled down: as §2
The test system of test [5] is Canis familiaris. Put plainly: Hypocholesterolemic activity in Cholestyramine-primed Beagle dogs at dose of 0.1 mg/kg two weeks after. The format is functional, Canis lupus familiaris. An outline of the steps: as §2
Test [6] has as its system Canis familiaris. Kind of test: Hypocholesterolemic activity in Cholestyramine-primed Beagle dogs at dose of 0.3 mg/kg two weeks after. The test is classed as functional, Canis lupus familiaris. The method, boiled down:
as §2

Test [7] concerns Canis familiaris. Kind of test: Hypocholesterolemic activity in Cholestyramine-primed Beagle dogs at dose of 1.0 mg/kg four weeks after. The format is functional, Canis lupus familiaris. An outline of the steps:
as §2

For test [8], the target named is T1, 3-hydroxy-3-methylglutaryl-coenzyme A reductase (Rattus norvegicus) (UniProt P51639).
T1 sequence (whole entry): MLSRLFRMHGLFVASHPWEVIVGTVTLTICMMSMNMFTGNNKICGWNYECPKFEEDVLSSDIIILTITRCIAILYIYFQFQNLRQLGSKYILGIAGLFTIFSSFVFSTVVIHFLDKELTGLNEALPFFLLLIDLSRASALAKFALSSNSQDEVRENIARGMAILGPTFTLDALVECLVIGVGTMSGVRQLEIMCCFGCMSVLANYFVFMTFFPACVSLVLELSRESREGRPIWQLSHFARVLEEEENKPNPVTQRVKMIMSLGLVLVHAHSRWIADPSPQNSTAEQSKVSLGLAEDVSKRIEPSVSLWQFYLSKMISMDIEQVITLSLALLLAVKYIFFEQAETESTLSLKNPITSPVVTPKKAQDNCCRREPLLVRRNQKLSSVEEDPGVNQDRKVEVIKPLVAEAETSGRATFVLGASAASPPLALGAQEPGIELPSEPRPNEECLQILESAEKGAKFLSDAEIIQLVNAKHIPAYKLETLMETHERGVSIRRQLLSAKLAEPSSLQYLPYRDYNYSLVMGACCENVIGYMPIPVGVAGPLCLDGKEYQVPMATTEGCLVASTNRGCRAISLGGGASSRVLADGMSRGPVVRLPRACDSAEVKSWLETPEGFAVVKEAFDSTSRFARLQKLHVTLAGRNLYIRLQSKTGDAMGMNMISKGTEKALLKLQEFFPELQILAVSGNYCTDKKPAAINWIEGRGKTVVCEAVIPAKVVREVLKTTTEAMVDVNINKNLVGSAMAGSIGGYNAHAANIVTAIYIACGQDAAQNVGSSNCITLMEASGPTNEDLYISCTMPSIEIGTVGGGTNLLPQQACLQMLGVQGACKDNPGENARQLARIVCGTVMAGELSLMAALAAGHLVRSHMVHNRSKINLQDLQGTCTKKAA
Kind of test: Tested in vivo for the inhibition of cholesterol biosynthesis in chow-fed rats at 1.0 mg/kg. The arrangement: dose 1 mg/kg. The format is functional, organism-based. An outline of the steps:
as §1

Test [9] deals with Rattus norvegicus. Kind of test: The compound was tested in vivo for the inhibition of cholesterol biosynthesis in chow-fed rats. The format is functional. An outline of the steps:
as §1

For test [10], the system named is Rattus norvegicus. Kind of test: The compound was tested in vivo for the inhibition of cholesterol biosynthesis in chow-fed rats at 1.0 mg/kg. The test is classed as functional. An outline of the steps:
as §1

The test system of test [11] is Rattus norvegicus. Kind of test: The compound in lactone form was tested in vivo for the inhibition of cholesterol biosynthesis in chow-fed rats at 1.0 mg/kg. The test is classed as functional. An outline of the steps: as §1
Test [12] has as its system Rattus norvegicus. Kind of test: The compound form was tested in vivo for the inhibition of cholesterol biosynthesis in chow-fed rats at 1.0 mg/kg; not determined. The format is functional. The method, boiled down:
as §1

Consider `CC(C)c1nn(-c2ccccc2)c(-c2ccc(F)cc2)c1CCC1C[C@@H](O)CC(=O)O1` (some centres undefined), for which the inhibition in vivo at 1 mg/kg with Rattus norvegicus [1] amounted to 54%.
In the case of `CC(C)c1nn(-c2ccccn2)c(-c2ccc(F)cc2)c1/C=C/[C@@H]1C[C@@H](O)CC(=O)O1` (stereo in doubt; 20a) [listing 1 of 2 here], the Change with Canis familiaris [2] was -44%; in the test on Canis familiaris [3], -16%; with Canis familiaris [4], -32%; in the test on Canis familiaris [5] it was -20%; with Canis familiaris [6], -31%; in the test with Canis familiaris [7], -50%.
Compound `CC(C)c1nn(-c2cnccn2)c(-c2ccc(F)cc2)c1/C=C/[C@@H](O)C[C@@H](O)CC(=O)[O-].[Na+]` came in with an inhibition in [8] of 75%. Further, in the test with Rattus norvegicus [9], the Inhibition came out at 91%.
For the compound `CC(C)c1nn(-c2ccc3ccccc3n2)c(-c2ccc(F)cc2)c1/C=C/[C@@H](O)C[C@@H](O)CC(=O)O`, the inhibition in test [8] is 69%.
The same measure, in the same setting: then `CC(C)c1nn(-c2ccccc2)c(-c2ccc(F)cc2)c1/C=C/[C@@H](O)C[C@@H](O)CC(=O)O`, with 94%.
`CC(C)c1nn(-c2cnccn2)c(-c2ccc(F)cc2)c1/C=C/[C@@H]1C[C@@H](O)CC(=O)O1` (stereo in doubt; 20b): the inhibition in [8] amounted to 92%.
Still for that read-out and setting: then `CC(C)c1nn(-c2cnccn2)c(-c2ccc(F)cc2)c1/C=C/[C@@H]1C[C@@H](O)CC(=O)O1` (stereo in doubt; 10b), with 80%; and `O=C1C[C@H](O)C[C@@H](/C=C/c2c(C(F)(F)F)nn(-c3ccccn3)c2-c2ccc(F)cc2)O1`, with 60%; and `CC(C)c1nn(-c2ccc3ccccc3n2)c(-c2ccc(F)cc2)c1/C=C/[C@@H]1C[C@@H](O)CC(=O)O1`, with 75%.
With `CC(C)c1nn(-c2ccccn2)c(-c2ccc(F)cc2)c1/C=C/[C@@H]1C[C@@H](O)CC(=O)O1` (stereo in doubt; 10a), the inhibition in [8] worked out at 83%.
Consider `CC(C)c1nn(-c2ccccn2)c(-c2ccc(F)cc2)c1CCC(O)C[C@@H](O)CC(=O)O` (some centres undefined), for which the inhibition in test [8] worked out at 68%.
On the same count and under the same terms, then `CC(C)c1nn(-c2ccccn2)c(-c2ccc(F)cc2)c1CCC1C[C@@H](O)CC(=O)O1` (some centres undefined), with 58%.
Regarding `CC[C@H](C)C(=O)O[C@H]1C[C@@H](C)C=C2C=C[C@H](C)[C@H](CC[C@@H]3C[C@@H](O)CC(=O)O3)[C@H]21` [LOVASTATIN], the Change is given as -25% in the test on Canis familiaris [2]; -1% with Canis familiaris [3]; -2% with Canis familiaris [4]; -7% in the test with Canis familiaris [5]; -10% with Canis familiaris [6]; -17% with Canis familiaris [7]. Besides, the inhibition in vivo at 1 mg/kg with Rattus norvegicus [10] is 64%.
Regarding `CC(C)c1nn(-c2ccccc2)c(-c2ccc(F)cc2)c1CCC(O)C[C@@H](O)CC(=O)O` (some centres undefined), the inhibition in test [8] worked out at 72%.
Compound `CC(C)c1nn(-c2nc3ccccc3s2)c(-c2ccc(F)cc2)c1/C=C/[C@@H](O)C[C@@H](O)CC(=O)O` yielded an inhibition in test [8] of 51%.
In test [8], `CC(C)c1nn(-c2ccccn2)c(-c2ccc(F)cc2)c1/C=C/[C@@H](O)C[C@@H](O)CC(=O)O` yielded an inhibition of 98%. This compound also displayed an inhibition in vivo at 1 mg/kg with Rattus norvegicus [11] of 85%.
Compound `CC(C)c1nn(-c2nc3ccccc3s2)c(-c2ccc(F)cc2)c1/C=C/[C@@H]1C[C@@H](O)CC(=O)O1` returned an inhibition in test [8] of 30%.
Consider `CC[C@H](C)C(=O)O[C@H]1C[C@H](O)C=C2C=C[C@H](C)[C@H](CC[C@@H](O)C[C@@H](O)CC(=O)O)[C@H]21` [PRAVASTATIN], for which the inhibition in vivo at 1 mg/kg in the test with Rattus norvegicus [12] was 48%. The compound also showed an inhibition in [8] of 48%.
Turning to `O=C(O)C[C@H](O)C[C@H](O)/C=C/c1c(C(F)(F)F)nn(-c2ccccn2)c1-c1ccc(F)cc1`, the inhibition in test [8] worked out at 81%.
For `CC(C)c1nn(-c2ccccn2)c(-c2ccc(F)cc2)c1/C=C/[C@@H]1C[C@@H](O)CC(=O)O1` (stereo in doubt; 20a) [listing 2 of 2 here], in test [8], the inhibition came out at 93%.

(Values after ChEMBL document CHEMBL1126067, “Inhibitors of cholesterol biosynthesis. 6. trans-6-[2-(2-N-heteroaryl-3,5-disubstituted- pyrazol-4-yl)ethyl/ethenyl]tetrahydro-4-hydroxy-2H-pyran-2-ones” (J Med Chem, 1992).)
